# High-throughput results: PubChem, The Scripps Research Institute Molecular Screening Center
# The list is not random: actives were taken first. Their share in the collection is about 4%.
# OX1R antag-1 – antagonists of human orexin 1 receptor (OX1R); OX1R-expressing cells, FRET antagonist read-out; inhibition, % at 6.6 µM; AID 485270, 2010; 330,000 tested, 1.8% active; Orexin/Hypocretin receptor type 1 (Homo sapiens), O43613; in the data active = inhibition mostly above about 38%, no sharp cut-off; inactive = mostly below about 40%;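 also: 0% = agonist challenge alone and 100% = reference antagonist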
# Target sequence (O43613 whole entry, looked up): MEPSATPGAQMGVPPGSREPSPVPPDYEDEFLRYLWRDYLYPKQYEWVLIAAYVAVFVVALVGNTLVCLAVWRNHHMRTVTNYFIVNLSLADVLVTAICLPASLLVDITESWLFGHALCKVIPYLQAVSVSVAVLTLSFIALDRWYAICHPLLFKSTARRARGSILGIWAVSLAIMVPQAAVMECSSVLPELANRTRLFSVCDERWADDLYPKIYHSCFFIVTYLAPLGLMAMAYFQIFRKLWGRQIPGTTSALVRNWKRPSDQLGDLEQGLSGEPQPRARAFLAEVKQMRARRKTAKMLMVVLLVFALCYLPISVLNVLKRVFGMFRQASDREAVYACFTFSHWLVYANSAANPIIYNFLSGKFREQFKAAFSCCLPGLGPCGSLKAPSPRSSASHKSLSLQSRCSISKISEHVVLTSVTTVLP
# OX1R antag-2 – OX1R (HCRTR1) antagonists, primary screen, fluorescence, CHO/OX1R cells, Fluo-8 calcium, orexin A. Orexin/Hypocretin receptor type 1 (Homo sapiens), O43613. Fluo-8 calcium fluorescence. inhibition, % at 5 µM. 330,000 tested, 0.43% active. AID 434989, 2010;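 active = inhibition above its plate's threshold, mean inhibition of all tested compounds on the plate plus 3 SD, cut at about 37% in these data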;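 also: 0% = orexin A challenge wells and 100% = SB-334867-A antagonist wells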
# CHO parental Ca – ATP-evoked calcium signal inhibitors, parental CHO, primary screen, counter-screen for OX1R antagonist project, cell-based, fluorescence, Fluo-8 calcium dye; parental CHO-K1, ATP-induced calcium, Fluo-8 fluorescence; inhibition, % at 5.6 µM; 330,000 tested, 0.63% active;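 active = inhibition above that plate's mean sample inhibition plus 3 SD, cut at about 26% in these data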;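 also: 0% = ATP-challenged DMSO wells and 100% = DMSO wells without ATP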
#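 test system = CHO parental line | reagent = ATP stimulus | measured by = intracellular calcium via Fluo-8 no-wash fluorescent dye | control set = ATP and no-ATP DMSO wells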
# TAAR1 agonist – human TAAR1 agonists, primary screen, Fluo-8 calcium fluorescence, CHO RD-HGA16 cells; Trace amine-associated receptor 1 (Homo sapiens), Q96RJ0; vehicle wells 0%, saturating PEA agonist 100%; activation, % at 3 µM; 360,000 tested, 0.99% active;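 active = activation above the mean activation of all test compounds in the run plus 3 SD, cut at about 38% in these data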
#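 Repeats: no replicates (n 1) | Material: CHO-derived RD-HGA16 cells with stable Gα16 and human TAAR1 | Technique: Kinetic Fluo-8 calcium fluorescence | Schedule: 17-24 h seeding, 75 min 37 °C dye, 30 min RT | Evaluation: % activation from peak over basal fluorescence ratio, DMSO-to-PEA scaled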
# TAAR1 antagonist – human TAAR1 antagonists, primary screen, Fluo-8 calcium fluorescence, CHO RD-HGA16 cells | Trace amine-associated receptor 1 (Homo sapiens), Q96RJ0 | antagonist | inhibition, % at 3 µM | 360,000 tested, 1.5% active | AID 624466, 2012;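 active = inhibition above a per-plate cutoff, the mean inhibition of test compounds on that plate plus 3 SD, cut at about 49% in these data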;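 also: 0% = DMSO plus EC80 beta-PEA response and 100% = DMSO alone without agonist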
#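 Test system: RD-HGA16 CHO cells with stable hTAAR1 and Gα16 / Probe or stimulus: EC80 β-phenethylamine stimulus / Times: seeding 17-24 h prior, 75-min 37 °C, 30-min RT dye loading / Detection: Fluo-8 calcium-sensitive fluorescence / Read-out basis: % inhibition scaled between DMSO and EC80 PEA controls / Repeats: singlicate, one well per test compound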
# * marks the source's active call; other numbers are inactive results; x = not tested or not shown.
SMILES,OX1R antag-1,OX1R antag-2,CHO parental Ca,TAAR1 agonist,TAAR1 antagonist
COc1ccc(CNC(=O)[C@@H](Cc2ccccc2)NC(=O)[C@H]2O[C@@H](n3cnc4c(=O)[nH]c(N)nc43)[C@H](O)[C@@H]2O)cc1,x,x,x,0.6,-12.1
CCCCCCSc1cc(-c2nc3cc(C)ccn3c2NCCCC)ccc1OC,19.2,-31.8,-5.8,1.7,16.3
CCn1c(C(=O)N2CCC(C(=O)NCc3cccs3)CC2)cc2sccc21,-1.3,-30.8,-9.2,10.0,11.1
CCCCc1cc(=O)oc2cc(C)c(CN3CCCC3)c(O)c12,5.5,5.1,-2.1,-0.7,-15.6
CCOC(=O)N/N=C\c1ccc([N+](=O)[O-])s1,52.4*,-4.1,-4.3,1.4,-2.9
CC(C)(C)OC(=O)N1CCCC(C(=O)Nc2cccc(C(=O)NCCc3ccccc3)c2)C1 (stereo not given),x,x,x,13.3,48.5*
Cc1nn(CC(=O)NC(=O)NC2CCCCC2C)c(=O)c(C#N)c1C (stereo not given),5.9,-15.5,-15.1,2.0,-27.9
CCn1c(SCC(=O)N/N=C/c2ccc(O)c(OC)c2)nc2ccccc21,13.1,-18.7,-9.3,0.2,7.7
Cc1cc(Oc2cccnc2)ccc1NC(=O)Cc1cn(C)c2ccccc12,x,x,x,1.9,0.5
CCOc1ccc(N=Nc2c(=O)[nH]n3c(=O)cc(C)[nH]c23)cc1,59.1*,-1.8,-13.2,4.5,-15.0
CC(C)c1ccc(S(=O)(=O)Nc2ccc(SC(F)F)cc2)cc1,-2.2,-10.8,42.1*,10.6,6.0
CC(=O)c1ccc(N2CCN(Cc3nc(Cc4ccccc4)no3)CC2)cc1,19.5,-34.0,-9.9,0.9,10.3
CCN1/C(=C/c2ccc3ccccc3[n+]2CC)C=Cc2ccccc21,100.5*,26.8,71.4*,3.5,12.0
CN1C(=O)S/C(=C/c2cccnc2)C1=O,64.5*,0.6,-2.2,4.3,19.4
CSc1ccc(C(=O)NCC(c2ccco2)N(C)C)cc1[N+](=O)[O-] (stereo not given),46.6*,-22.9,-12.1,1.7,-5.5
CC1CN(C(=O)CCC(=O)NC2CCCCC2)c2ccccc2S1 (stereo not given),18.6,-8.9,-11.4,6.8,-15.6
CCOc1ccc(-c2cc(C(=O)Nc3ccc4c(c3)OCCO4)c3ccccc3n2)cc1,12.8,-19.0,-21.3,13.7,67.5*
Nc1c(O)cccc1C(=O)O,61.1*,3.6,1.2,0.8,14.7
O=C(N[C@H](Cc1ccccc1)C(=O)NCCCc1ccccc1)[C@H]1O[C@@H](n2ccc(=O)[nH]c2=O)[C@H](O)[C@@H]1O,x,x,x,2.0,7.1
O=C(NCC1COc2ccccc2O1)c1cccc(S(=O)(=O)NCc2ccccc2)c1 (stereo not given),51.2*,-9.2,-9.8,9.8,34.1
C#CCOCCOCCOCCNc1nc(N2CCN(C(=O)CCCCCCCCCCNC(=O)Cn3cc(CCCCCN)nn3)CC2)nc(N2CCN(C(=O)CCCCCCCCCCNC(=O)Cn3cc(C[C@@H](C)O)nn3)CC2)n1,-18.6,12.9,41.5*,x,x
CN(CCc1cnn(C)c1)Cc1nc(CC2CC2)no1,6.5,7.0,-0.6,2.2,-13.6
COc1ccc(C(=O)Nc2ccc(S(=O)(=O)N3CCOCC3)cc2)cc1,4.3,-16.0,-7.2,1.5,-4.5
CCC(NC(=O)c1cc(COc2ccc(F)cc2Cl)on1)c1ccncc1 (stereo not given),x,x,x,43.3*,24.3
CCCCC(=O)Nc1cc(C)c(NC(=O)c2ccco2)cn1,2.6,-9.5,2.8,10.1,-8.0
SMILES,OX1R antag-1,OX1R antag-2,CHO parental Ca,TAAR1 agonist,TAAR1 antagonist
CCc1cc2c(-c3ccccc3)cc(=O)oc2c(CN2CCOCC2)c1O,8.6,-3.1,-5.8,12.4,24.0
Cc1[nH]cnc1C(=O)N/N=C/c1ccc([N+](=O)[O-])s1,71.2*,-14.4,4.5,2.5,-5.4
OC(CNCCc1ccc(Cl)cc1)COc1ccc2ccccc2c1 (stereo not given),x,x,x,41.9*,12.6
O=C(CN1C(=O)c2ccc([N+](=O)[O-])cc2C1=O)NCC1CCCO1 (stereo not given),67.5*,-7.4,3.3,5.2,-56.7
Cc1ccccc1OCc1nc2ccccc2c(=O)n1/N=C/c1cn[nH]c1-c1ccc(Br)cc1,23.3,-7.5,-28.0,4.7,31.6
CC(=O)Nc1cc(-c2cccc(F)c2)cn2c(-c3ccc(F)cc3)cnc12,x,x,x,4.7,55.7*
CCCCNC(=O)CS(=O)Cc1nc(-c2cccs2)oc1C (stereo not given),6.3,-12.5,-15.9,-0.8,-9.1
Cc1ccccc1-n1c2nc(=O)n(C)c(=O)c-2cc2ccccc21,64.6*,-16.4,-16.3,-1.1,-5.8
O=C(ONC1=NCCCCC1)c1ccc([N+](=O)[O-])cc1,50.3*,2.7,-9.6,8.3,-2.9
COc1ccc(OC)c(N=c2ssnc2Cl)c1,12.8,-16.0,2.0,24.4,-9.1
O=C(Nc1ccccc1O)c1ccc([N+](=O)[O-])cc1,33.3*,-2.8,16.4,0.8,-8.0
CC(C)NC(=O)NC(=O)COC(=O)c1c2c(nc3ccccc13)CCC2,7.9,-29.3,-9.8,10.1,52.5*
CS(=O)(=O)Nc1cccc(C2=NN(C(=O)c3ccccc3)C(c3cccs3)C2)c1 (stereo not given),-6.8,-27.5,-4.2,13.3,26.7
C[C@H](CO)N1C[C@H](C)[C@H](CN(C)C(=O)C2CCCCC2)OCc2cnnn2CCCC1=O,x,x,x,4.5,-4.1
CC(C)c1ccc(NC(=O)Nc2nc(C(N)c3ccccc3)cs2)cc1 (stereo not given),x,x,x,45.1*,9.9
CSc1cccc(NC(=O)CN(C)S(=O)(=O)c2ccccc2)c1,49.6*,7.1,-13.7,1.9,9.5
O=c1nc(-c2ccccc2)c(-c2ccccc2)n[nH]1,x,x,x,1.4,-7.9
O=C1CCC([N+](=O)[O-])C(c2ccccc2F)N1 (stereo not given),-12.2,-12.7,1.3,3.2,-4.8
COc1ccc(NC(=O)CN(c2ccccc2)S(=O)(=O)N(C)C)cc1Cl,9.5,-33.9,-17.0,3.8,-6.7
COc1cccc(C#Cc2ccc3c(c2)O[C@@H](CN(C)C(=O)c2ccccn2)[C@@H](C)CN([C@H](C)CO)S3(=O)=O)c1,x,x,x,6.8,49.5*
COc1ccccc1OCc1ccc(C(=O)NCc2cccnc2)o1,12.1,-12.6,-6.6,3.1,4.7
COC(=O)[C@H](Cc1ccccc1)N1C/C=C\COc2c(Cl)cc(Cl)cc2S1(=O)=O,31.8*,35.0,-12.1,0.6,0.8
CCOc1ccc2nc(N(CCCN(C)C)C(=O)c3ccc(S(=O)(=O)N4CCc5ccccc5C4)cc3)sc2c1,15.9,-10.6,-6.5,43.2*,37.8
